What was measured:
[1] = system: Rattus norvegicus; experiment: Effect of compound was measured on serum total cholesterol in male Dawley rats at the dose of 0.2 mmol/kg (day+7).; format: functional, organism-based
Procedure, shortened: (§1)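 Serum total cholesterol was measured enzymatically on a bichromatic analyzer. Serum was separated after clotting on ice (2000g, 10 min), held at 4 °C and assayed within 48 h. Rats were male Sprague-Dawley on a high-cholesterol diet, n = 6, dosed orally twice daily for 14 days in 0.25% methylcellulose (1.0 mL/100 g). They were fasted 16-18 h before each bleed. Results are in mg/dL ± SD.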

[2] = system: Rattus norvegicus; experiment: Effect of compound was measured on serum total cholesterol in male Dawley rats at the dose of 0.2 mmol/kg (day-1).; format: functional, organism-based; procedure, shortened: as §1
[3] = system: Rattus norvegicus; experiment: Effect of compound was measured on serum total triglycerides in male Dawley rats at the dose of 0.2 mmol/kg (day+4).; format: functional, organism-based
Procedure, shortened: (§2)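 Serum triglycerides were measured with an enzymatic triglyceride reagent on a bichromatic analyzer. Rats were male Sprague-Dawley (180-210 g) fed a high-cholesterol diet, n = 6 per group, dosed orally twice daily for 14 days in 0.25% methylcellulose or vehicle. They were fasted 16-18 h before blood collection on days -1, +4, +7, +10 (orbital plexus, light ether) and +14 (aorta). Analysis was repeated-measures ANOVA with Duncan's test.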

[4] = system: Rattus norvegicus; experiment: Effect of compound was measured on serum total cholesterol in male Dawley rats at the dose of 0.2 mmol/kg (day+10).; format: functional, organism-based; procedure, shortened: as §1
[5] = system: Rattus norvegicus; experiment: Effect of compound was measured on serum total cholesterol in male Dawley rats at the dose of 0.2 mmol/kg (day+4).; format: functional, organism-based; procedure, shortened: as §1
[6] = system: Rattus norvegicus; experiment: Effect of compound was measured on serum alpha-lipoprotein in male Dawley rats at the dose of 0.4 mmol/kg (day+10).; format: functional
Procedure, shortened: (§3)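 Male Sprague-Dawley rats (180-210 g) fed a high-cholesterol diet for 1 week before and throughout dosing. Groups of n = 6 were dosed orally twice daily for 14 days in 0.25% methylcellulose, with vehicle controls. Rats were fasted 16-18 h before orbital bleeds on days -1, +4, +7 and +10, and by aortic exsanguination on day +14. Serum α-lipoprotein cholesterol was measured by polyanionic precipitation, in mg/dL ± SD.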

[7] = system: Rattus norvegicus; experiment: Effect of compound was measured on serum alpha-lipoprotein in male Dawley rats at the dose of 0.4 mmol/kg (day+7).; format: functional; procedure, shortened: as §3
[8] = system: Rattus norvegicus; experiment: Effect of compound was measured on serum alpha-lipoprotein in male Dawley rats at the dose of 0.4 mmol/kg (day-1).; format: functional; procedure, shortened: as §3
[9] = system: Rattus norvegicus; experiment: Effect of compound was measured on serum alpha-lipoprotein in male Dawley rats at the dose of 0.4 mmol/kg (day14).; format: functional; procedure, shortened: as §3
[10] = system: Rattus norvegicus; experiment: Effect of compound was measured on serum alpha-lipoprotein in male Dawley rats at the dose of 0.2 mmol/kg (day+14).; format: functional; procedure, shortened: as §3
[11] = system: Rattus norvegicus; experiment: Effect of compound was measured on serum alpha-lipoprotein in male Dawley rats at the dose of 0.2 mmol/kg (day+4).; format: functional; procedure, shortened: as §3
[12] = system: Rattus norvegicus; experiment: Effect of compound was measured on serum alpha-lipoprotein in male Dawley rats at the dose of 0.2 mmol/kg (day+7).; format: functional; procedure, shortened: as §3
[13] = system: Rattus norvegicus; experiment: Effect of compound was measured on serum alpha-lipoprotein in male Dawley rats at the dose of 0.2 mmol/kg (day-1).; format: functional; procedure, shortened: as §3
[14] = system: Rattus norvegicus; experiment: Effect of compound was measured on serum total cholesterol in male Dawley rats at the dose of 0.4 mmol/kg (day+10).; format: functional, organism-based; procedure, shortened: as §1
[15] = system: Rattus norvegicus; experiment: Effect of compound was measured on serum total cholesterol in male Dawley rats at the dose of 0.4 mmol/kg (day+4).; format: functional, organism-based; procedure, shortened: as §1
[16] = system: Rattus norvegicus; experiment: Effect of compound was measured on serum total cholesterol in male Dawley rats at the dose of 0.4 mmol/kg (day+7).; format: functional, organism-based; procedure, shortened: as §1
[17] = system: Rattus norvegicus; experiment: Effect of compound was measured on serum total triglycerides in male Dawley rats at the dose of 0.4 mmol/kg (day+14).; format: functional, organism-based; procedure, shortened: as §2
[18] = system: Rattus norvegicus; experiment: Effect of compound was measured on serum total triglycerides in male Dawley rats at the dose of 0.4 mmol/kg (day-1); format: functional, organism-based; procedure, shortened: as §2
[19] = system: Rattus norvegicus; experiment: Effect of compound was measured on serum total triglycerides in male Dawley rats at the dose of 0.2 mmol/kg (day-1).; format: functional, organism-based; procedure, shortened: as §2
[20] = system: Rattus norvegicus; experiment: Effect of compound on liver CH levels in male Dawley rats at the dose of 0.2 mmol/kg; format: functional
Procedure, shortened: (§4)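 Male Sprague-Dawley rats (180-210 g) were kept on a high-cholesterol diet for 1 week before and throughout treatment. Groups of n = 6 received drug in 0.25% methylcellulose orally twice daily for 14 days, or vehicle. After a 16-18 h fast, livers were excised at day +14 and homogenized in 0.1 M Tris-HCl pH 7.2 with 1.15% KCl. Lipids were extracted from 25% w/v homogenate and reported as g/100 g wet liver ± SD; groups compared by ANOVA and Duncan's test.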

[21] = system: Rattus norvegicus; experiment: Effect of compound on liver CH levels in male Dawley rats at the dose of 0.4 mmol/kg; format: functional; parameters: unit: g/100 g wet liver; procedure, shortened: as §4
[22] = system: Rattus norvegicus; experiment: Effect of compound on liver TG levels in male Dawley rats at the dose of 0.2 mmol/kg; format: functional; procedure, shortened: as §4
[23] = system: Rattus norvegicus; experiment: Effect of compound on liver TG levels in male Dawley rats at the dose of 0.4 mmol/kg; format: functional; parameters: unit: g/100 g wet liver; procedure, shortened: as §4
[24] = Effect of compound on liver to body weight ratio in male Dawley rats at the dose of 0.2 mmol/kg; format: functional
Procedure, shortened: (§5)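 Male Sprague-Dawley rats (180-210 g) were kept on a cholesterol-rich diet and dosed orally twice daily for 14 days in 0.25% methylcellulose; vehicle controls received the same; n = 6 per group. After a 16-18 h fast, rats were exsanguinated at day +14. Livers were removed, rinsed in ice-cold buffer, blotted and weighed, and related to body weight. Data were analysed by repeated-measures ANOVA with Duncan's multiple range test.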

[25] = Effect of compound was measured on serum heparin-MnCl2 precipated ipoprotein Dawley rats at 0.2 mmol/kg dose(day+10).; format: functional
Procedure, shortened: (§6)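 Cholesterol-fed male Sprague-Dawley rats, n = 6 per group, given compound or 0.25% methylcellulose orally twice daily for 14 days, and fasted 16-18 h before each bleed (days -1, +4, +7, +10, +14). Heparin-MnCl2 precipitable lipoprotein cholesterol was taken as serum total cholesterol minus α-lipoprotein cholesterol. It is reported as a ratio to α-LP cholesterol ± SD. Analysis was ANOVA with repeated measures and Duncan's test.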

[26] = Effect of compound was measured on serum heparin-MnCl2 precipated ipoprotein Dawley rats at 0.2 mmol/kg dose(day+14).; format: functional; procedure, shortened: as §6
[27] = Effect of compound was measured on serum heparin-MnCl2 precipated ipoprotein Dawley rats at 0.2 mmol/kg dose(day+7).; format: functional; procedure, shortened: as §6
[28] = Effect of compound was measured on serum heparin-MnCl2 precipated ipoprotein Dawley rats at 0.4 mmol/kg dose(day+10).; format: functional; procedure, shortened: as §6
[29] = Effect of compound was measured on serum heparin-MnCl2 precipated ipoprotein Dawley rats at 0.4 mmol/kg dose(day+4).; format: functional; procedure, shortened: as §6
[30] = Effect of compound was measured on serum heparin-MnCl2 precipated ipoprotein Dawley rats at 0.4 mmol/kg dose(day+7).; format: functional; procedure, shortened: as §6
[31] = Effect of compound was measured on serum heparin-MnCl2 precipated ipoprotein Dawley rats at 0.4 mmol/kg dose(day-1).; format: functional; procedure, shortened: as §6
[32] = Effect of compound on liver to body weight ratio in male Dawley rats at the dose of 0.4 mmol/kg; format: functional; procedure, shortened: as §5
[33] = Effect of compound was measured on serum heparin-MnCl2 precipated ipoprotein Dawley rats at 0.4 mmol/kg dose(day+14).; format: functional; procedure, shortened: as §6

O=C1C(O)=C(O)OC1c1ccc(Cl)cc1 (stereo not drawn)
serum total cholesterol [1]: 204 mg/dL | serum total cholesterol [2]: 276 mg/dL | Serum total triglycerides [3]: 251 mg/dL | serum total cholesterol [4]: 161 mg/dL | serum total cholesterol [5]: 195 mg/dL | Alpha-lipoprotein cholesterol [6]: 52.2 mg/dL | Alpha-lipoprotein cholesterol [7]: 46 mg/dL | Alpha-lipoprotein cholesterol [8]: 39.7 mg/dL | Alpha-lipoprotein cholesterol [9]: 61 mg/dL | Alpha-lipoprotein cholesterol [10]: 48.5 mg/dL | Alpha-lipoprotein cholesterol [11]: 43.8 mg/dL | Alpha-lipoprotein cholesterol [12]: 42.5 mg/dL | Alpha-lipoprotein cholesterol [13]: 40.8 mg/dL | serum total cholesterol [14]: 135 mg/dL | serum total cholesterol [15]: 154 mg/dL | serum total cholesterol [16]: 125 mg/dL | Serum total triglycerides [17]: 87.8 mg/dL | Serum total triglycerides [18]: 193 mg/dL | Serum total triglycerides [19]: 313 mg/dL | Liver CH levels [20]: 3.28 | Liver CH levels [21]: 2.93 | Liver TG [22]: 4.82 | Liver TG [23]: 5.08 | Ratio [24]: 3.8 | Ratio [25]: 3.33 | Ratio [26]: 2.2 | Ratio [27]: 4.03 | Ratio [28]: 1.75 | Ratio [29]: 2.79 | Ratio [30]: 1.74 | Ratio [31]: 3.96 | Ratio [32]: 3.6 | Ratio [33]: 1.39

— ChEMBL document CHEMBL1121938, “Hypocholesterolemic and antiaggregatory properties of 2-hydroxytetronic acid redox analogues an their relationship to clofibric acid” (1982)
